NSD2 inh – NSD2 (human) methyltransferase inhibition; inhibition, % at 12.5 µM; actives 0.54% (n = 310,000); O96028; NSD2 peptide methylation, AlphaScreen, 120 min; in the data active = inhibition above about 50%
CASP6 VEID inh – inhibitors of human caspase-6; P55212; inhibition, % at 12.5 µM; actives 0.53% (n = 350,000); purified caspase-6, Z-VEID-R110 cleavage fluorescence;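 active = mean inhibition across replicates at least about 35%, with every replicate also reaching that limit, limit read from the data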;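 note: 0% = median of neutral control wells and 100% = no fluorescence left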
LEDGF integ inh – blocks HIV-1 LEDGF/p75-dependent DNA integration; TR-FRET IN-LEDGF/p75 DNA integration, Eu/Cy5; inhibition, % at 3.7 µM; actives 0.64% (n = 370,000); AID 743269;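 active = inhibition above the screen-wide mean plus 3 SD, cut at about 13% in these data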;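 note: signal is the Cy5 over europium emission ratio at 671 and 618 nm; 0% = plate median of compound wells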
TDP2 absorb – blocks human TDP2 phosphodiesterase activity; recombinant TDP2, T5PNP hydrolysis, p-nitrophenol absorbance 415 nm; actives 0.34% (n = 370,000); inhibition, % at 12.8 µM; O95551;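 active = inhibition above the mean of all tested compounds plus 3 SD, set per campaign, cut at about 25% in these data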;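 note: 0% = DMSO with enzyme and 100% = buffer with substrate but no TDP2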
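Read-out basis: percent inhibition. System: recombinant human TDP2. Buffer or medium: Mg2+-containing Tris-HCl buffer, pH 7.5. Repeats: single replicate. Timing: reaction 2 h, 37 °C. Benchmarks: high control without enzyme, low control DMSO plus TDP2. Probe or stimulus: 5 mM T5PNP. Doses: 12.8 µM only. Measured by: epi absorbance of p-nitrophenol freed from T5PNP by hydrolysis.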
UHRF1 MBD2 ctr – UHRF1 methyl-DNA binding inhibition. Q96T88. UHRF1 binding to methylated oligo, TR-FRET. inhibition, % at 4.4 µM. actives 0.75% (n = 370,000); in the data active = inhibition above about 21%;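 note: UHRF1 SRA domain binding a hemimethylated CpG hairpin DNA probe; 0% = median of test compound wells and 100% = reference inhibitor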
Target sequence (Q96T88 whole entry, looked up, the tested form may be a part): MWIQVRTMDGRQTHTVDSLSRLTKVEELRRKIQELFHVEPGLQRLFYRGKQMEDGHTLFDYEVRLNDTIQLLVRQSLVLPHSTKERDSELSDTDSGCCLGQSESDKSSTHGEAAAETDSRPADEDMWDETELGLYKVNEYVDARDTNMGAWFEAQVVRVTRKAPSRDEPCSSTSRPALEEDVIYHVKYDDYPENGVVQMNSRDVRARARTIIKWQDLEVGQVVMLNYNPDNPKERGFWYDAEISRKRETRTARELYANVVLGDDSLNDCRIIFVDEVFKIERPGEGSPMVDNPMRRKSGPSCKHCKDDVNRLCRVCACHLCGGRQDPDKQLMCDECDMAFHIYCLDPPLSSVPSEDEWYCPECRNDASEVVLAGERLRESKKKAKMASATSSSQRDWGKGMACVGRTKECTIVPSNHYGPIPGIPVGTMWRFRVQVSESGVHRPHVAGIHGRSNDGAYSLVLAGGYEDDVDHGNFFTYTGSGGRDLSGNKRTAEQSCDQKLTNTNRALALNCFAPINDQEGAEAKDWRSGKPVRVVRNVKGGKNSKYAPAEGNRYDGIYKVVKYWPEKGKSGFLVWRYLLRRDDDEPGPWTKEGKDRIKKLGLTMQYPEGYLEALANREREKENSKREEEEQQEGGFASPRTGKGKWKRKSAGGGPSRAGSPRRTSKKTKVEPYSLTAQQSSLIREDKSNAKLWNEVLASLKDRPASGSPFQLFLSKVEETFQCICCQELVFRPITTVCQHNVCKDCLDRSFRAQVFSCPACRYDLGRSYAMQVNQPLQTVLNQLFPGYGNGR
MBD2 inh – blocks human MBD2 binding to methylated DNA; Q9UBB5; AID 686964; TR-FRET, MBD2 binding to methylated oligonucleotide; actives 0.31% (n = 370,000); inhibition, % at 4.4 µM; in the data active = inhibition above about 13%
The depositor's hits bear a star; nt = no result shown. The list is not random: actives were taken first. Their share in the collection is about 1.9%.

SMILES	NSD2 inh	CASP6 VEID inh	LEDGF integ inh	TDP2 absorb	UHRF1 MBD2 ctr	MBD2 inh
O=C(NCc1ccccc1)[C@@H]1[C@@H](CO)[C@@H]2Cn3c(cccc3=O)[C@@H]2N1Cc1ccccc1F	nt	0	nt	nt	nt	nt
O=C(CN1CCCC1)Nc1cccc(Cl)c1	5	-2	0	-9	2	3
CC(=O)N(C)C[C@H]1Oc2cc(C#CC(C)C)ccc2S(=O)(=O)N([C@H](C)CO)C[C@H]1C	nt	3	nt	nt	nt	nt
Nc1nc(Nc2ccccc2F)nc(NCc2ccccc2)c1[N+](=O)[O-]	1	-2	1	-7	-4	0
CC1=NN(C(C#N)c2ccccc2O)C(C)(C)C1 (stereo not drawn)	-7	0	6	-1	30*	2
Cc1ccc(NC(=O)C(=O)NCC2OCCc3ccccc32)cc1 (stereo not drawn)	-1	-3	-3	-8	57*	5
O=C(O)C1C2C=CC(C2)C1C(=O)Nc1ccccc1Br (stereo not drawn)	1	48*	-1	6	10	1
COc1ccc(OCc2cnc(Cl)s2)cc1	-1	nt	-1	-6	0	1
C[C@@H]1CCCCO[C@H](CN(C)Cc2ccc3c(c2)OCO3)[C@@H](C)CN([C@@H](C)CO)C(=O)c2cc(NS(=O)(=O)c3ccccc3)ccc2O1	nt	35*	nt	nt	nt	nt
COc1ccc(N(C)S(=O)(=O)c2cccc(C(=O)NCC(c3cccs3)N(C)C)c2)cc1 (stereo not drawn)	2	40*	1	-2	1	-3
CC(C)(CO)NCc1cc(Br)ccc1OCc1ccccc1	nt	nt	-4	5	2	3
C[C@@H]1CN([C@H](C)CO)S(=O)(=O)c2ccc(C3=CCCC3)cc2O[C@H]1CN(C)S(=O)(=O)c1cn(C)cn1	nt	-1	nt	nt	nt	nt
COC(=O)c1ccc2nc(-c3cccc(Cl)c3)c(CC3CCCCC3)n2c1	nt	3	5	-2	22*	5
O=C(CSc1nnc(-c2ccc(F)cc2)o1)NC1CCCCC1	-5	-1	-4	4	35*	4
Cc1cc(-c2csc(NC(=O)c3cc4ccccc4o3)n2)c(C)n1C	1	nt	14*	-10	4	0
CC(=O)N(CN1C(=O)c2ccccc2C1=O)c1cccc(C)c1	1	nt	-4	3	1	1
N#Cc1cccc(-c2ccc([C@@H]3[C@@H](CO)N4CCCCN(C(=O)Nc5ccccc5)C[C@H]34)cc2)c1	nt	-8	nt	nt	nt	nt
Cc1cccn2cc(-c3ccc(S(=O)(=O)N4CCCCC4)cc3)nc12	-5	2	-1	-2	25*	10
O=C(CN1CCCCCCC1)Nc1cc(Cl)cc(Cl)c1	0	-4	4	-14	57*	-5
O=C(O)c1cnn2c1C(=O)N(Cc1cccs1)CC2	8	64*	4	-3	2	5
O=C(CC1Sc2ccccc2NC1=O)NCc1ccc(Cl)cc1 (stereo not drawn)	nt	4	-2	15	28*	-2
CN(Cc1ccccc1)c1nc(-c2cccc([N+](=O)[O-])c2)nc2ccccc12	-1	nt	-2	-16	23*	3
C[C@@H]1CCCCO[C@@H](CN(C)C(=O)c2ccccc2)[C@@H](C)CN([C@H](C)CO)C(=O)c2cc(NC(=O)CCC(F)(F)F)ccc2O1	nt	-2	nt	nt	nt	nt
COc1ccccc1NC1=C(N2CCCCC2)C(=O)c2ccccc2C1=O	93*	nt	nt	nt	nt	nt
CCCN(C(=O)CSc1nnnn1C)C1CCS(=O)(=O)C1 (stereo not drawn)	-2	-2	3	-1	22*	3
SMILES	NSD2 inh	CASP6 VEID inh	LEDGF integ inh	TDP2 absorb	UHRF1 MBD2 ctr	MBD2 inh
C[C@@H]1CN([C@@H](C)CO)C(=O)c2cccc(NS(C)(=O)=O)c2O[C@H]1CN(C)S(=O)(=O)c1ccc(Cl)cc1	nt	2	nt	nt	nt	nt
COc1ccc2c3c(n(C)c2c1)[C@@H](CO)N(C(=O)c1ccc(F)cc1)CC31CCN(C(=O)Nc2ccc(F)cc2)CC1	nt	-5	nt	nt	nt	nt
COC(=O)C1=CO[C@@H](O[C@@H]2O[C@H](CO)[C@@H](O)[C@H](O)[C@H]2O)C2C1CC(O)O[C@H]2C (stereo partly drawn)	nt	0	-2	-4	-3	-5
COc1cc(/C=C/C(=O)N(C)CC(=O)Nc2ccccc2SC)cc(OC)c1OC	0	2	-3	-2	1	-2
O=c1[nH]c(N2CCOCC2)cc2ccccc12	nt	96*	0	14	-10	-1
O=C(C[C@@H]1C/C=C\CC[C@H](Cc2ccc(F)cc2)C(=O)OC[C@@H](Cc2ccccc2)NC1=O)NCCO	nt	-2	1	5	21*	8
COc1ccc(-c2noc(CNC(=O)Nc3ccc(F)cc3)n2)cc1	0	2	-3	0	65*	4
COc1cc(Br)cc(CN2CCN(C/C=C/c3ccccc3)CC2)c1O	-2	38*	-8	1	-2	0
CO[C@H]1CN(C)C(=O)c2ccc(NC(=O)Nc3cc(F)ccc3F)cc2OC[C@H](C)NC[C@H]1C	nt	3	nt	nt	nt	nt
COC(=O)c1cn(C(=O)c2cc(OC)cc(OC)c2)c2ccccc12	-1	-1	-4	-1	5	1
COCCN(C(=O)CSc1nnc(C(F)(F)F)n1C)c1c(N)n(CC(C)C)c(=O)[nH]c1=O	1	nt	nt	nt	nt	nt
C/C=C\C(=O)Nc1cccc(C2=NOC3(C2)C[C@@H](C(N)=O)N(C(=O)C2(C)CC2)C3)c1 (stereo partly drawn)	nt	1	2	-2	4	3
COCC(=O)Nc1ccc2c(c1)OC[C@@H](C)N(C(=O)CC1CC1)C[C@H](C)[C@@H](OC)CN(C)C2=O	nt	1	nt	nt	nt	nt
CCCCN1C(=O)/C(=C2\SC(N3CCCCC3)=NC2=O)c2ccccc21	13	nt	2	-5	0	1
CN1C(=O)C(=C2CCCCCC2)SC1=S	0	nt	4	-2	0	7
CCCCC1(c2ccc(F)cc2)NC(=O)N(CC(=O)N2CCN(C(=O)c3ccco3)CC2)C1=O (stereo not drawn)	-3	46*	2	-16	2	-3
C=CCN(CC=C)Cc1c(C)[nH]c2c(C)c(C)ccc2c1=O	0	-4	-4	8	3	3
Nc1nc(Cn2nnc(-c3ccccc3Cl)n2)nc(N2CCOCC2)n1	-1	nt	-1	6	29*	0
COc1ccc(S(=O)(=O)Nc2ccc3c(c2)C(=O)N([C@H](C)CO)C[C@H](C)[C@H](CN(C)S(=O)(=O)c2c(C)noc2C)OCCCC[C@H](C)O3)cc1	nt	-2	nt	nt	nt	nt
CCC(=O)Nc1nnc(S(=O)(=O)N2CCCCCC2)s1	nt	-3	5	-5	0	0
CSc1ccccc1NC(=O)CN(C)C(=O)CCc1c[nH]c2ccccc12	4	-6	-5	-11	21*	5

Bioassay records (PubChem BioAssay)
